pEC50: −log10 of the molar value.
How the values were obtained:
[1] = test system: CC-1; assay: Percent inhibition of CC-1 cervical cell proliferation; type: functional, Homo sapiens
Procedure, shortened: (§1)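 Carcinoma cell lines were seeded at 2000–4000 cells/well and dosed the next day at 10 µM against a DMSO control. After 72 h cells were TCA-fixed, SRB-stained and the dye solubilized in Tris-HCl, then OD was read. Triplicates were averaged, and % inhibition = (1 − treated/control OD) × 100.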

[2] = test system: Caov-3 cell line; assay: Percent of growth inhibition of Cell line Caov-3(Ovarian) by the compound; type: functional, Homo sapiens; procedure, shortened: as §1
[3] = biological target: T1, Retinoic acid receptor alpha (Homo sapiens, UniProt P10276); assay: Transcriptional activation in CV-1 cells expressing human Retinoic acid receptor alpha; type: functional, cell-based
T1 sequence (P10276 whole entry): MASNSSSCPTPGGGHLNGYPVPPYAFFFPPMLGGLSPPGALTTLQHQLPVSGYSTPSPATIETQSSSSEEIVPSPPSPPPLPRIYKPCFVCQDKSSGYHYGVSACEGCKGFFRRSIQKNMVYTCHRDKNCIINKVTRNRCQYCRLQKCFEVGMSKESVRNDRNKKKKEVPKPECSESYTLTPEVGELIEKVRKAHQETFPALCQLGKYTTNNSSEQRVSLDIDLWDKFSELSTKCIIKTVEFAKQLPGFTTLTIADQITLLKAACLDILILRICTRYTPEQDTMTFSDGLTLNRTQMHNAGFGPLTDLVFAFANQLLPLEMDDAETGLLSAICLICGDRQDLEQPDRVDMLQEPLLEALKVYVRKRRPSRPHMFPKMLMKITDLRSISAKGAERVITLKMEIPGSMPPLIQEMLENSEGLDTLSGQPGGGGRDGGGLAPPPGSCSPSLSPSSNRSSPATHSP
Procedure, shortened: (§2)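 CV-1 cells were cotransfected with a human RAR or mouse RXR subtype vector, βRARE-tk-CAT reporter and β-gal internal control. Retinoids were applied at 10^-10–10^-5 M (0.1% DMSO) for 24 h, then CAT/β-gal was measured by ELISA. Potency is the concentration giving half of the agent's own maximal activity. Triplicates were run in at least two experiments.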

[4] = biological target: T2, Retinoic acid receptor alpha (Homo sapiens) (UniProt P10276); assay: Percent transcriptional activation relative to 9-cis RA in CV-1 cells expressing Retinoic acid receptor RAR alpha; type: functional, cell-based
T2 sequence (whole entry): T1 sequence (P10276 whole entry)
Procedure, shortened: (§3)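 CV-1 cells were transiently cotransfected with a human RARα/β/γ or mouse RXRα/β/γ expression vector (100 ng), βRARE-tk-CAT reporter (500 ng) and β-gal control (100 ng). Retinoids (10^-10–10^-5 M, 0.1% DMSO) were added 16–18 h later for 24 h, and CAT and β-gal were read by ELISA. Efficacy = maximal activity ÷ 9-cis-RA maximal activity. Triplicates were run in at least two experiments.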

[5] = biological target: T3, Retinoic acid receptor beta (Homo sapiens, UniProt P10826); assay: Transcriptional activation in CV-1 cells expressing Retinoic acid receptor RAR beta; type: functional, cell-based; procedure, shortened: as §2
T3 sequence (P10826 whole entry): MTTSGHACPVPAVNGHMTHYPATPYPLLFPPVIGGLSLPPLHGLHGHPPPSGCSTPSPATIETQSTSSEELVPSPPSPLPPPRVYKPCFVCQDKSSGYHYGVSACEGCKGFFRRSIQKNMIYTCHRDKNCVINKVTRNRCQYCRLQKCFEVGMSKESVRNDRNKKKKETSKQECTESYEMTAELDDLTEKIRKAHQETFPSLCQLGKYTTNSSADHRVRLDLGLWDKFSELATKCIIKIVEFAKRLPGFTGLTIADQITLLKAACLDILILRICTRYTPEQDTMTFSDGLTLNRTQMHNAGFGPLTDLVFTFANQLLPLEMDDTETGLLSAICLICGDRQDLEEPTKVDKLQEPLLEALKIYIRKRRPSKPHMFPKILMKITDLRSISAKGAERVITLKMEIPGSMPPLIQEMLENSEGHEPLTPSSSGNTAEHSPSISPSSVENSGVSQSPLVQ

[6] = biological target: T4, Retinoic acid receptor beta (Homo sapiens) (UniProt P10826); assay: Percent transcriptional activation relative to 9-cis RA in CV-1 cells expressing Retinoic acid receptor RAR beta; type: functional, cell-based; procedure, shortened: as §3
T4 sequence (whole entry): T3 sequence (P10826 whole entry)

[7] = Percent transcriptional activation relative to 9-cis RA in CV-1 cells expressing Retinoic acid receptor RAR gamma; type: functional, Homo sapiens; procedure, shortened: as §3
[8] = test system: SK-OV-3; assay: Percent of growth inhibition of Cell line SKOV-3(Ovarian) by the compound; type: functional, Homo sapiens; procedure, shortened: as §1
[9] = test system: SiHa; assay: Percent of growth inhibition of Cell line SiHa (Cervix) by the compound; type: functional, Homo sapiens; procedure, shortened: as §1
[10] = biological target: T5, Retinoic acid receptor RXR-gamma (Mus musculus, UniProt P28705); assay: Transcriptional activation in CV-1 cells expressing Retinoid X receptor RXR gamma; type: functional, cell-based; procedure, shortened: as §2
T5 sequence (P28705 whole entry): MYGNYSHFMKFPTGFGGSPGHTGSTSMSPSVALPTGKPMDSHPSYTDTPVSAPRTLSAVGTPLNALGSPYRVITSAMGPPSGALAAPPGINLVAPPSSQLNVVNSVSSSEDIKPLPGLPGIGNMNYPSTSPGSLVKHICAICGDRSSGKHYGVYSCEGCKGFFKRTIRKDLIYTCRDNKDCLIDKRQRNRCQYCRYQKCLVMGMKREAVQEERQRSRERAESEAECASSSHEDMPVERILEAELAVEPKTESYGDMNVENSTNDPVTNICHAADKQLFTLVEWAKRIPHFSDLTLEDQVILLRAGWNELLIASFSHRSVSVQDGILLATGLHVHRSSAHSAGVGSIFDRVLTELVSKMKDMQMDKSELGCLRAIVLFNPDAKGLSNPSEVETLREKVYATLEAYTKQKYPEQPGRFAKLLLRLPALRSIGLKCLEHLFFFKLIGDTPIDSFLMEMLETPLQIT

[11] = biological target: T6, Retinoic acid receptor RXR-gamma (Mus musculus) (UniProt P28705); assay: Percent transcriptional activation relative to 9-cis RA in CV-1 cells expressing Retinoid X receptor RXR gamma; type: functional, cell-based; procedure, shortened: as §3
T6 sequence (whole entry): T5 sequence (P28705 whole entry)

[12] = biological target: T7, Retinoic acid receptor RXR-beta (Mus musculus, UniProt P28704); assay: Transcriptional activation in CV-1 cells expressing Retinoid X receptor RXR beta; type: functional, cell-based; procedure, shortened: as §2
T7 sequence (P28704 whole entry): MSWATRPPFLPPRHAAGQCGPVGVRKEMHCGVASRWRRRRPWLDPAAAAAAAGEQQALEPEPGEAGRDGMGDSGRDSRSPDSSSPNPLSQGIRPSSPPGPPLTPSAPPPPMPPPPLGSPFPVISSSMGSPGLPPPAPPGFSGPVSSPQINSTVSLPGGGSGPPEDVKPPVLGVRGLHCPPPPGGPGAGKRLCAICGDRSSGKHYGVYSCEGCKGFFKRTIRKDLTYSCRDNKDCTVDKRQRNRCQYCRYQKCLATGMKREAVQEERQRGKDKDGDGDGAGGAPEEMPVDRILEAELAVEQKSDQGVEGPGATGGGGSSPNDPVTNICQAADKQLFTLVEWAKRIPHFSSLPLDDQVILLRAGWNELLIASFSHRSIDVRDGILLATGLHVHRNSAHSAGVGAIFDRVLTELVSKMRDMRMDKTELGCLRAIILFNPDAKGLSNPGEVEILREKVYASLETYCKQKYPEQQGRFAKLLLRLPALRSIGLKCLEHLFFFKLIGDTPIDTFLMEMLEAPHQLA

[13] = biological target: T8, Retinoic acid receptor RXR-beta (Mus musculus) (UniProt P28704); assay: Percent transcriptional activation relative to 9-cis RA in CV-1 cells expressing Retinoid X receptor RXR beta; type: functional, cell-based; procedure, shortened: as §3
T8 sequence (whole entry): T7 sequence (P28704 whole entry)

[14] = test system: SCC-2; assay: Percent of growth inhibition of Cell line SCC-2(Head and Neck) by the compound; type: functional, Homo sapiens; procedure, shortened: as §1
[15] = test system: SCC-38; assay: Percent of growth inhibition of Cell line SCC-38(Head and Neck) by the compound; type: functional, Homo sapiens; procedure, shortened: as §1
[16] = test system: SW 962; assay: Percent of growth inhibition of Cell line SW962 (Vulvar) by the compound; type: functional, Homo sapiens; procedure, shortened: as §1
[17] = Transcriptional activation in CV-1 cells expressing Retinoid X receptor RXR alpha; type: functional, cell-based; procedure, shortened: as §2
[18] = Percent transcriptional activation relative to 9-cis RA in CV-1 cells expressing Retinoid X receptor RXR alpha; type: functional, Mus musculus; procedure, shortened: as §3
[19] = The compound was evaluated for Tissue Transglutaminase induction
Procedure, shortened: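 HEL cells ((1–2) × 10^5/mL) were exposed to 10 µM retinoid for 48 h, washed in PBS and sonicated in Tris/NaCl/EDTA/PMSF buffer (pH 7.4). TGase was measured as Ca2+-dependent [14C]putrescine incorporation into N,N-dimethylcasein, counting acid-insoluble radioactivity, with Lowry protein. Efficacy is expressed relative to maximal t-RA activity.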

[20] = test system: SW 954; assay: Percent of growth inhibition of Cell line SW954 (Vulvar) by the compound; type: functional, Homo sapiens; procedure, shortened: as §1
[21] = test system: CC-1; assay: Percent of growth inhibition of Cell line CC-1(Cervix) by the compound; type: functional, Homo sapiens; procedure, shortened: as §1
[22] = Transcriptional activation in CV-1 cells expressing Retinoic acid receptor RAR gamma; type: functional, cell-based; details: Homo sapiens; procedure, shortened: as §2

pEC50 [3]	Efficacy [4]	pEC50 [5]	Efficacy [6]	pEC50 [10]	Efficacy [11]	pEC50 [12]	Efficacy [13]	pEC50 [17]	Induction [19]	SMILES	Inhibition [1]	Inhibition [2]	Efficacy [7]	Inhibition [8]	Inhibition [9]	Inhibition [14]	Inhibition [15]	Inhibition [16]	Efficacy [18]	Inhibition [20]	other results
5.95	45%	6.59	64%	7.70	52%	7.48	53%	6.22	37	CCOC(=O)c1ccc(OC(=O)c2ccc3c(c2)C(C)(C)CCN3C)cc1	25%	0%	0%	0%	40%	20%	20%	15%	47%	35%	
6.66	59%	7.39	71%	7.57	47%	7.33	45%	7.92	49	CCOC(=O)c1ccc(OC(=O)c2ccc3c(c2)C(C)(C)CCN3C(C)C)cc1	15%	13%	0%	2%	25%	24%	25%	25%	62%	49%	
										C/C(=C/c1ccc(C(=O)O)cc1)c1ccc2c(c1)C(C)(C)CCC2(C)C		15%		20%				20%		30%	
										CC1=C(/C=C/C(C)=C\C=C\C(C)=C\C(=O)O)C(C)(C)CCC1 [ALITRETINOIN]		25%		27%	25%	25%	24%	30%		35%	Inhibition [21]: 15%
6.10	64%	7.04	63%	7.31	52%	7.15	55%	6.99	49	CCOC(=O)c1ccc(OC(=O)c2cc3c(cc2C)N(C)CCC3(C)C)cc1	20%	10%	103%	0%	26%	20%	20%	80%	53%	77%	pEC50 [22]: 8.22

— ChEMBL document CHEMBL1132376, “Synthesis, structure-activity relationships, and RARgamma-ligand interactions of nitrogen heteroarotinoids” (J Med Chem, 1999)
